What was measured:
[1] = biological target: T1, C-C chemokine receptor type 1 (Homo sapiens, UniProt P32246); experiment: Inhibition of [125I]-MIP-1 alpha binding to recombinant human C-C chemokine receptor type 1 expressed in HEK293 cells; assay type: cell-based
T1 sequence (P32246 whole entry): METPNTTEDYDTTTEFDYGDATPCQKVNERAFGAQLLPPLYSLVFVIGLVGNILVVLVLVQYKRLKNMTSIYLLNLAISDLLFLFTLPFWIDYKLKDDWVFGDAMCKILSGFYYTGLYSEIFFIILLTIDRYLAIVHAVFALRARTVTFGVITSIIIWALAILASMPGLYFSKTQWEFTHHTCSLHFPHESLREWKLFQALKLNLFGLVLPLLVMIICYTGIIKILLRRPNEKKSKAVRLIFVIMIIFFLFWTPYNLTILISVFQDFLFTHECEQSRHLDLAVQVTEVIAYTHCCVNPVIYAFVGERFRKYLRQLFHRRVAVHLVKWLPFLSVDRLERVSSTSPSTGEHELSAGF

[2] = biological target: T1, C-C chemokine receptor type 1; experiment: Inhibition of MIP-1-alpha-induced intracellular calcium mobilization in HEK293 cells expressing human CCR1 receptor; assay type: functional, cell-based
How it was run: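 HEK-293 cells overexpressing human CCR1 plated at 80 000 cells/well on poly-D-lysine, cultured one day, loaded with 4 μM Fluo-3 for 1 h at 37 °C in HBSS/Hepes with probenecid, then washed. Compound pretreatment 10 min at 37 °C, then 30 nM MIP-1α stimulation. FLIPR fluorescence read over 3 min at 37 °C. Six-concentration dose curves give IC50.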

SMILES | Ki [1] | IC50 [2]
N#CC1(CCCN2CCC(O)(c3ccc(Cl)cc3)CC2)c2ccccc2COc2ccccc21 (configuration not stated) | 34 nM | 7.7 µM
N#CC1(CCCN2CCC(O)(c3ccc(Br)cc3)CC2)c2ccccc2Cc2ccccc21 | 29 nM | –
COC(=O)C(C#N)(CCCN1CCC(O)(c2ccc(Cl)cc2)CC1)c1ccccc1 (configuration not stated) | 53 nM | –
N#CC(CCCN1CCC(O)(c2ccc(C(F)(F)F)cc2)CC1)(c1ccccc1)c1ccccc1 | 153 nM | –
COc1ccc(C(C#N)CCCN2CCC(O)(c3ccc(Cl)cc3)CC2)cc1Br (configuration not stated) | 74 nM | 1.9 µM
N#CC(CCCCl)(CCCN1CCC(O)(c2ccc(Cl)cc2)CC1)c1ccccc1 (configuration not stated) | 51 nM | 8.3 µM
N#CC(CCCCCN1CCC(O)(c2ccc(Cl)cc2)CC1)(c1ccccc1)c1ccccc1 | 99 nM | 5.6 µM
N#CC1(CCCN2CCC(O)(c3ccc(Cl)cc3)CC2)c2ccccc2C[S+]([O-])c2ccccc21 (stereo in doubt; 6q) | 71 nM | –
N#CC(CCCN1CCC(O)(c2ccc(Cl)cc2)CC1)c1ccc2ccccc2c1 (configuration not stated) | 206 nM | 7.1 µM
N#CC1(CCCN2CCC(O)(c3ccc(Cl)cc3)CC2)c2ccccc2C[S+]([O-])c2ccccc21 (stereo in doubt; 6p) | 54 nM | –
N#CC(CCCN1CCC(O)(c2ccc(Cl)cc2)CC1)c1ccccc1O (configuration not stated) | 790 nM | –
N#CC(CCCN1CCC(O)(c2ccc(Cl)cc2)CC1)c1cccnc1 (configuration not stated) | 1000 nM | –
C[N+]1(CCCC(C#N)c2ccc3ccccc3c2)CCC(O)(c2ccc(Cl)cc2)CC1 (configuration not stated) | 22 nM | 0.7 µM
N#CC(CCCN1CCC(O)(c2ccc(Cl)cc2)CC1)c1cccs1 (configuration not stated) | 128 nM | 8.4 µM
N#CC(CCCN1CCC(O)(c2ccc(Cl)cc2)CC1)c1ccccc1Br (configuration not stated) | 366 nM | –
N#CC(CCCN1CCC(O)(c2cccc(Cl)c2)CC1)(c1ccccc1)c1ccccc1 | 385 nM | –
N#CC(CCCN1CCC(O)(c2ccc(Cl)cc2)CC1)c1cccc([N+](=O)[O-])c1 (configuration not stated) | 510 nM | –
CCOC(=O)C(C#N)(CCCN1CCC(O)(c2ccc(Cl)cc2)CC1)c1ccccc1 (configuration not stated) | 33 nM | 7 µM
N#Cc1ccc(C2(O)CCN(CCCC(C#N)(c3ccccc3)c3ccccc3)CC2)cc1 | 92 nM | 10.9 µM
N#CC1(CCCN2CCC(O)(Cc3ccccc3)CC2)c2ccccc2CSc2ccccc21 (configuration not stated) | 405 nM | –
N#CC(CCCN1CCC(O)(c2ccc(I)cc2)CC1)(c1ccccc1)c1ccccc1 | 233 nM | –
N#CC(CCCN1CCC(O)(c2ccc3ccccc3c2)CC1)(c1ccccc1)c1ccccc1 | 715 nM | –
N#CC(CCCN1CCC(O)(c2ccc(Cl)cc2)CC1)c1ccc(OCc2ccccc2)cc1 (configuration not stated) | 3430 nM | –

SMILES | Ki [1] | IC50 [2]
C[N+]1(CCCC(c2ccccc2)c2ccccc2)CCC(O)(c2ccc(Cl)cc2)CC1 (configuration not stated) | 6 nM | 1.8 µM
COc1ccc(C2(O)CCN(CCCC(C#N)(c3ccccc3)c3ccccc3)CC2)cc1 | 347 nM | –
N#CC(CCCN1CCC(O)(c2ccc(Cl)cc2)CC1)c1ccc(Cl)cc1 (configuration not stated) | 463 nM | –
OC1(c2ccc(Cl)cc2)CCN(CCCC(c2ccccc2)c2ccccc2)CC1 | 116 nM | 8.7 µM
N#CC(CCCN1CCC(O)(c2ccc(Cl)cc2)CC1)(c1ccccc1)N1CCCCC1 (configuration not stated) | 130 nM | 4.8 µM
N#CC1(CCCN2CCC(O)(c3ccc(Cl)cc3)CC2)c2ccccc2C=Cc2ccccc21 | 56 nM | 5.3 µM
N#CC(CCCN1CCC(O)(c2ccc(Cl)cc2)CC1)c1ccccc1 (configuration not stated) | 54 nM | –
N#CC1(CCCN2CCC(O)(c3ccc(Cl)cc3)CC2)c2ccccc2Oc2ccccc21 | 234 nM | –
N#CC1(CCCN2CCC(O)(c3ccc(Cl)cc3)CC2)c2ccccc2CSc2ccccc21 (configuration not stated) | 24 nM | 7 µM
N#CC(CCCN1CCC(O)(c2ccc(Cl)cc2)CC1)c1ccsc1 (configuration not stated) | 236 nM | 9.8 µM
N#CC(CCCN1CCC(O)(c2ccc(Cl)cc2)CC1)(c1ccccc1)C1CCCCC1 (configuration not stated) | 400 nM | –
N#CC(CCCN1CCC(O)(c2ccc(Cl)cc2)CC1)c1ccccc1F (configuration not stated) | 371 nM | –
N#CC(CCN1CCC(O)(c2ccc(Cl)cc2)CC1)(c1ccccc1)c1ccccc1 | 4060 nM | 0.4 µM
O=C(NCC(CCCN1CCC(O)(c2ccc(Cl)cc2)CC1)(c1ccccc1)c1ccccc1)NC1CCNCC1 | 9 nM | –
N#CC(CCCN1CCC(O)(c2ccc(Cl)cc2)CC1)(c1ccccc1)c1ccccc1 [BERLEX COMPOUND] | 52 nM | 2.5 µM
NCC(CCCN1CCC(O)(c2ccc(Cl)cc2)CC1)(c1ccccc1)c1ccccc1 | 244 nM | –
CN(C)c1ccc(C2(O)CCN(CCCC(C#N)(c3ccccc3)c3ccccc3)CC2)cc1 | 1160 nM | –
N#CC1(CCCN2CCC(O)(c3ccccc3)CC2)c2ccccc2CSc2ccccc21 (configuration not stated) | 203 nM | –
N#CC(CCCN1CCC(O)(c2ccc(Cl)cc2)CC1)c1ccccc1Cl (configuration not stated) | 306 nM | –
N#CC1(CCCN2CCC(O)(c3ccc(Br)cc3)CC2)c2ccccc2CSc2ccccc21 (configuration not stated) | 22 nM | –
CCCCC1(O)CCN(CCCC(C#N)(c2ccccc2)c2ccccc2)CC1 | 4010 nM | –
COc1cc(C(C#N)CCCN2CCC(O)(c3ccc(Cl)cc3)CC2)cc(OC)c1OC (configuration not stated) | 497 nM | –
N#CC(CCCN1CCC(O)(c2ccccn2)CC1)(c1ccccc1)c1ccccc1 | 906 nM | –

Continued by falling Ki [1], values first:

Ki [1] | IC50 [2] | SMILES
7500 nM | – | N#CC(CCCN1CCC(CO)(c2ccccc2)CC1)(c1ccccc1)c1ccccc1
1420 nM | – | CCOc1ccc(C(C#N)CCCN2CCC(O)(c3ccc(Cl)cc3)CC2)cc1 (configuration not stated)
1330 nM | – | N#CC(CCCN1CCC(O)(c2cc(Cl)cc(Cl)c2)CC1)(c1ccccc1)c1ccccc1
1020 nM | – | N#CC(CCCN1CCC(O)(c2cccs2)CC1)(c1ccccc1)c1ccccc1
975 nM | – | N#CC(CCCN1CCC(O)(c2ccc(Cl)cc2)CC1)c1ccc(O)cc1 (configuration not stated)
908 nM | – | N#CC(CCCN1CCC(O)(c2ccc(Cl)cc2)CC1)c1cccc(Oc2ccccc2)c1 (configuration not stated)
623 nM | – | N#CC1(CCCN2CCC(O)(c3cccc(C(F)(F)F)c3)CC2)c2ccccc2CSc2ccccc21 (configuration not stated)
584 nM | – | N#CC(CCCN1CCC(O)(c2ccc(Cl)cc2)CC1)c1ccccn1 (configuration not stated)
533 nM | – | N#CC(CCCN1CCC(O)(c2ccc(Cl)cc2)CC1)c1ccc(F)cc1 (configuration not stated)
460 nM | – | CC(C#N)(CCCN1CCC(O)(c2ccc(Cl)cc2)CC1)c1ccccc1 (configuration not stated)
429 nM | – | Cn1cccc1C(C#N)CCCN1CCC(O)(c2ccc(Cl)cc2)CC1 (configuration not stated)
406 nM | – | COC(=O)C(CCCN1CCC(O)(c2ccc(Cl)cc2)CC1)(c1ccccc1)c1ccccc1
359 nM | – | COc1ccc(C(C#N)CCCN2CCC(O)(c3ccc(Cl)cc3)CC2)cc1 (configuration not stated)
330 nM | – | N#CC(CCCN1CCC(O)(c2ccc(Cl)cc2)CC1)c1c(F)c(F)c(F)c(F)c1F (configuration not stated)
224 nM | – | N#CC1(CCCN2CCC(O)(c3ccc(Cl)c(C(F)(F)F)c3)CC2)c2ccccc2CSc2ccccc21 (configuration not stated)
206 nM | – | N#CC(CCCN1CCC(O)(c2cccnc2)CC1)(c1ccccc1)c1ccccc1
164 nM | – | Cc1ccccc1C1(O)CCN(CCCC2(C#N)c3ccccc3CSc3ccccc32)CC1 (configuration not stated)
136 nM | – | N#CC(CCCN1CCC(O)(c2ccc(F)cc2)CC1)(c1ccccc1)c1ccccc1
98 nM | 5.8 µM | N#Cc1ccccc1C(C#N)CCCN1CCC(O)(c2ccc(Cl)cc2)CC1 (configuration not stated)
93 nM | – | CCC(C#N)(CCCN1CCC(O)(c2ccc(Cl)cc2)CC1)c1ccccc1 (configuration not stated)
32 nM | 3.3 µM | CN1C(=O)c2ccccc2C(C#N)(CCCN2CCC(O)(c3ccc(Cl)cc3)CC2)c2ccccc21 (configuration not stated)
8 nM | – | C[N+]1(CCCC(C#N)(c2ccccc2)c2ccccc2)CCC(O)(c2ccc(Cl)cc2)CC1 (configuration not stated)

From ChEMBL document CHEMBL1132282, “Discovery of novel non-peptide CCR1 receptor antagonists” (J Med Chem, 1999)
